Source: ChEMBL document CHEMBL1153602, “Photochemical electrocyclisation of 3-vinylindoles to pyrido[2,3-a]-, pyrido[4,3-a]- and thieno[2,3-a]-carbazoles: design, synthesis, DNA binding and antitumor cell cytotoxicity” (2009)
Activity calls are given as the source filed them. The calls are words filed in the database; no cut-off is given here.

Experiments:
[1] = system: Calf thymus DNA; assay: Binding affinity to calf thymus DNA assessed as change in melting temperature at a compound to DNA molar ratio of 0.5 by UV-vis spectroscopy; type: nucleic-acid assay; conditions: Bos taurus
How it was run: (§1)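 UV absorbance of DNA at 260 nm recorded every minute from 20 to 100 °C, ramping 1 °C/min in a thermostated quartz cell. Tm is taken as the midpoint of the hyperchromic transition. ΔTm = Tm(DNA+drug) − Tm(DNA alone). Calf-thymus DNA or poly(dAdT)2 was used at DNA/drug ratios from 0.1 to 1.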

[2] = system: HT-29; assay: Growth inhibition of human HT-29 cells by MTS assay; type: functional
How it was run: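 HT-29 cells, 3×10^3 per well, were seeded 24 h before treatment with compound at 1 nM–100 µM, run as 3 series of duplicate or triplicate points. After 72 h at 37 °C, MTS tetrazolium was added for 2 h and absorbance read at 492 nm. GC50 is the concentration halving cell number versus untreated control wells.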

[3] = system: Calf thymus DNA; assay: Binding affinity to calf thymus DNA assessed as positive dichroic signal at phosphate/drug ratio of 4.8 by circular dichroism spectra; type: nucleic-acid assay; conditions: Bos taurus
How it was run: (§2)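 Circular dichroism of drug at […] in 1 ml of 1 mM sodium cacodylate, pH 7.0, with or without CT-DNA at 10–200 µM. Phosphate/compound ratio ran from 0.4 to 8. The induced CD signal in the ligand absorption region was recorded.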

[4] = system: Calf thymus DNA; assay: Binding affinity to calf thymus DNA assessed as change in melting temperature at a compound to DNA molar ratio of 0.1 by UV-vis spectroscopy; type: nucleic-acid assay; conditions: Bos taurus; how it was run: as §1
[5] = system: Calf thymus DNA; assay: Binding affinity to calf thymus DNA assessed as change in melting temperature at a compound to DNA molar ratio of 0.25 by UV-vis spectroscopy; type: nucleic-acid assay; conditions: Bos taurus; how it was run: as §1
[6] = system: Nucleic Acid; assay: Binding affinity to poly(dA).poly(dT) duplex DNA assessed as change in thermal melting temperature at compound to DNA ratio of 0.5 by UV-vis spectroscopy; type: nucleic-acid assay
[7] = system: Nucleic Acid; assay: Binding affinity to poly(dA).poly(dT) duplex DNA assessed as change in thermal melting temperature at compound to DNA ratio of 0.25 by UV-vis spectroscopy; type: nucleic-acid assay
[8] = system: Nucleic Acid; assay: Binding affinity to poly(dA).poly(dT) duplex DNA assessed as change in thermal melting temperature at compound to DNA ratio of 0.1 by UV-vis spectroscopy; type: nucleic-acid assay
[9] = system: Nucleic Acid; assay: Binding affinity to poly(dA).poly(dT) duplex DNA assessed as change in thermal melting temperature at compound to DNA ratio of 1 by UV-vis spectroscopy; type: nucleic-acid assay
[10] = system: Calf thymus DNA; assay: Binding affinity to calf thymus DNA assessed as change in melting temperature at a compound to DNA molar ratio of 1 by UV-vis spectroscopy; type: nucleic-acid assay; conditions: Bos taurus; how it was run: as §1
[11] = system: Nucleic Acid; assay: Binding affinity to pBS 117bp DNA by DnaseI footprinting assay; type: nucleic-acid assay
How it was run: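 Ligand and fragment were pre-incubated 15 min at 37 °C, then digested with DNase I at 0.001 unit/ml in 20 mM NaCl, 2 mM MgCl2, 2 mM MnCl2, pH 7.3. Products were resolved on a denaturing 8% polyacrylamide/8 M urea gel, with a G-track marker.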

[12] = system: HT-29; assay: Cell cycle arrest in human HT-29 cells assessed as accumulation at G2/M phase after 24 hrs using PI staining by flow cytometry; type: functional, cell-based
How it was run: (§3)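 HT-29 cells, 3×10^5 per sample in exponential growth, were exposed to graded drug concentrations for 24 h. Cells were then trypsinised, fixed in 70% ethanol and stained 30 min in the dark with propidium iodide (50 µg/ml) plus RNase (100 µg/ml). DNA content was measured by flow cytometry, quantifying cell-cycle phases and the sub-G1 fraction.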

[13] = system: Calf thymus DNA; assay: Binding affinity to calf thymus DNA assessed as positive dichroic signal at phosphate/drug ratio by circular dichroism spectra; type: nucleic-acid assay; conditions: Bos taurus; how it was run: as §2
[14] = system: Calf thymus DNA; assay: Binding affinity to calf thymus DNA assessed as quenching constant by fluorescence spectroscopy; type: nucleic-acid assay; conditions: Bos taurus
How it was run: (§4)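 Drug at a fixed 20 µM in 1 ml BPE buffer in a 10 mm quartz cuvette, titrated with CT-DNA at 10–200 µM base pairs. Excitation was set at each compound's own wavelength (276–319 nm). Constants came from Stern–Volmer plots of F0/F against CT-DNA concentration, with the slope taken as Ksv.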

[15] = system: Calf thymus DNA; assay: Binding affinity to calf thymus DNA assessed as negative dichroic signal at phosphate/drug ratio by circular dichroism spectra; type: nucleic-acid assay; conditions: Bos taurus; how it was run: as §2
[16] = system: HT-29; assay: Cell cycle arrest in human HT-29 cells assessed as accumulation at S phase after 24 hrs using PI staining by flow cytometry; type: functional, cell-based; how it was run: as §3
[17] = system: Calf thymus DNA; assay: Binding affinity to calf thymus DNA assessed as positive dichroic signal at phosphate/drug ratio of 1.2 by circular dichroism spectra; type: nucleic-acid assay; conditions: Bos taurus; how it was run: as §2
[18] = system: Calf thymus DNA; assay: Binding affinity to calf thymus DNA assessed as quenching constant up 80 uM by fluorescence spectroscopy; type: nucleic-acid assay; conditions: Bos taurus; how it was run: as §4

Compound | ΔTm [1] | GI50 [2] | Activity [3] | ΔTm [4] | ΔTm [5] | ΔTm [6] | ΔTm [7] | ΔTm [8] | ΔTm [9] | ΔTm [10] | Activity [11] | Activity [12] | Activity [13] | KSV [14] | Activity [15] | Activity [16] | Activity [17] | KSV [18]
CN(C)CCCNC(=O)c1cc2c3cccc(Cl)c3[nH]c2c2ncccc12 | 10.4 °C | 4.49 µM | Active | 2.6 °C | 5 °C | 23.6 °C | 17.6 °C | 9.7 °C | 29.8 °C | 13.8 °C | Active | Active |  |  |  |  |  | 
CN(C)CCNC(=O)c1cc2c3cc(Cl)ccc3[nH]c2c2ccncc12 | 11.2 °C | 1.08 µM |  | 5.3 °C | 7.9 °C | 24.7 °C | 18.9 °C | 11.6 °C | 29.6 °C | 15.1 °C | Active |  | Active | 6.72 ×10³ /M | Active | Active |  | 
CN(C)CCNC(=O)c1cc2c3cccc(Cl)c3[nH]c2c2ncccc12 | 5.1 °C | 14 µM |  | 1.1 °C | 1.5 °C | 13.6 °C | 6.2 °C | 2.8 °C | 8.8 °C | 7.9 °C | Active | Active |  |  |  |  | Active | 
CN(C)CCCNC(=O)c1cc2c3ccccc3[nH]c2c2sccc12 | 4.4 °C | 10.8 µM |  | 0 °C | 1.5 °C | 16.4 °C | 11.9 °C | 5.9 °C | 20.9 °C | 5.8 °C | Active |  |  |  |  |  |  | 2.65 ×10⁴ /M
